{"source": "ChEMBL document CHEMBL3808372", "about": "“Identification of quinones as novel PIM1 kinase inhibitors” (Bioorg Med Chem Lett, 2016)", "design_in_all_cases": "scale not given: the % may be the effect or the level left", "key": {"[1]": {"molecular_target": "Inhibitor of nuclear factor kappa-B kinase subunit beta (Homo sapiens) (UniProt O14920)", "sequence (O14920 whole entry)": "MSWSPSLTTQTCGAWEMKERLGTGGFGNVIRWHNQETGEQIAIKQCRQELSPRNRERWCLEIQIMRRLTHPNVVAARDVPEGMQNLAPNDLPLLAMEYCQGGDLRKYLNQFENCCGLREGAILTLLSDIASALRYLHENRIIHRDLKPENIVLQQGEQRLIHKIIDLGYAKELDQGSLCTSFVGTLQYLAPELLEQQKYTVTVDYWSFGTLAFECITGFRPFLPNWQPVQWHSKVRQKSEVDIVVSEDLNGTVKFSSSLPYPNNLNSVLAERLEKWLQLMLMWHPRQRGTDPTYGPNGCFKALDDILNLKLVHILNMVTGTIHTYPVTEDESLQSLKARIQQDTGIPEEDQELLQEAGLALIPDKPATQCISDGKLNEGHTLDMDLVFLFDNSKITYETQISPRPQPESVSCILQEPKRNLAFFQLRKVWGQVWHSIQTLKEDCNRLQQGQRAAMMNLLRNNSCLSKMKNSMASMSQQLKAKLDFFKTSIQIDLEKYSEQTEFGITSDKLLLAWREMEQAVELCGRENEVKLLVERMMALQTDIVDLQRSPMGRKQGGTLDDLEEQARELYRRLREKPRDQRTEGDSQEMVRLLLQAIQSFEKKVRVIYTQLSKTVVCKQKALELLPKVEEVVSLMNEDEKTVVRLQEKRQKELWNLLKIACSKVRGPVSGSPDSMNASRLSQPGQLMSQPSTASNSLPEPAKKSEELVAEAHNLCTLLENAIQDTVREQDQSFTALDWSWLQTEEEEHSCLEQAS", "assay": "Inhibition of full length human IKK-beta assessed as enzyme activity at 10 uM by KINOMEScan assay", "in_short": "(§1)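 Competition binding screen on a 100-kinase KINOMEscan panel, compound tested at a single 10 μM concentration. Primary binding read-out expressed as % Ctrl = (test compound signal − positive control signal)/(negative control signal − positive control signal) × 100, with lower values meaning stronger binding.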"}, "[2]": {"molecular_target": "Mitogen-activated protein kinase 8 (Homo sapiens) (UniProt P45983)", "sequence (P45983 whole entry)": "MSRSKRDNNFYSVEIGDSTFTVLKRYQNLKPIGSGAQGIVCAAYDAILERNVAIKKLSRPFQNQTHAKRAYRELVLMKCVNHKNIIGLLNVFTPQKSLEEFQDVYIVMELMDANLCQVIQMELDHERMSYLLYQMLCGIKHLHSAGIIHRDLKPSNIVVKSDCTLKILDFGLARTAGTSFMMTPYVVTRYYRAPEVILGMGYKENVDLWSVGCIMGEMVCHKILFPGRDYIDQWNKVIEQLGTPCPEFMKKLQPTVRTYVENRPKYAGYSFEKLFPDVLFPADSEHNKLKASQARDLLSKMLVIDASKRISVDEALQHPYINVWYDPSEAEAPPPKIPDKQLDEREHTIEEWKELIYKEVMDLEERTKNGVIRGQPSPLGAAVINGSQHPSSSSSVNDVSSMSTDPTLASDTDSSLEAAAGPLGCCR", "assay": "Inhibition of full length human JNK1 assessed as enzyme activity at 10 uM by KINOMEScan assay", "in_short": "as §1"}, "[3]": {"molecular_target": "MAP kinase-activated protein kinase 2 (Homo sapiens) (UniProt P49137)", "sequence (P49137 whole entry, looked up, the tested form may be a part)": "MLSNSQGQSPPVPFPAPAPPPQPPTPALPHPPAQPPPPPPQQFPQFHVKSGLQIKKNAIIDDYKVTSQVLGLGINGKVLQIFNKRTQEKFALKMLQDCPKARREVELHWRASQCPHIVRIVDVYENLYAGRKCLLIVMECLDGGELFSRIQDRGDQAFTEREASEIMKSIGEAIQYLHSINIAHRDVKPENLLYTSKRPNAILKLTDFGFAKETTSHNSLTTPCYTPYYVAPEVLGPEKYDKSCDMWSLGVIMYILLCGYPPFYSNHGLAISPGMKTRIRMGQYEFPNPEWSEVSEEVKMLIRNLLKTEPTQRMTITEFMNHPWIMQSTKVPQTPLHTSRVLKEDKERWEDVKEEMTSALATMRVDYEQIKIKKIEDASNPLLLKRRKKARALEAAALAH", "assay": "Inhibition of human MAPKAPK2 (48 to 345 amino acid residues) expressed in bacterial system assessed as enzyme activity at 10 uM by KINOMEScan assay", "in_short": "as §1"}, "[4]": {"molecular_target": "Serine/threonine-protein kinase pim-2 (Homo sapiens) (UniProt Q9P1W9)", "sequence (Q9P1W9 whole entry, looked up, the tested form may be a part)": "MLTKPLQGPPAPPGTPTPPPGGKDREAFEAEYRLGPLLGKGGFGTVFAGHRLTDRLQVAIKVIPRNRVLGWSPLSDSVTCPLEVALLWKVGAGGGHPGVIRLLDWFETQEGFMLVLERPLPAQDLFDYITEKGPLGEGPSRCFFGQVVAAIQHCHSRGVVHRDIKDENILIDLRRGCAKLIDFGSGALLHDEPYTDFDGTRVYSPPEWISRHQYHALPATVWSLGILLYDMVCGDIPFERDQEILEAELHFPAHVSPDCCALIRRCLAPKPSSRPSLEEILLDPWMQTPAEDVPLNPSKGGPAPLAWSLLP", "assay": "Inhibition of human PIM2 (1 to 291 amino acid residues) expressed in bacterial system assessed as enzyme activity at 10 uM by KINOMEScan assay", "in_short": "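Single-concentration competition binding screen (KINOMEscan) across a 100-kinase panel at 10 μM. Primary binding read-out is reported as % of control: (test signal − positive-control signal)/(negative-control signal − positive-control signal) × 100. Lower values indicate stronger binding.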"}}}
{"smiles": "O=C1C2=C(C(=O)c3c(O)ccc(O)c31)[C@@H](O)[C@@H](O)[C@@H](O)C2", "values": [{"measurement": "Activity", "setting": "[1]", "value": 91, "unit": "%"}, {"measurement": "Activity", "setting": "[2]", "value": 96, "unit": "%"}, {"measurement": "Activity", "setting": "[3]", "value": 93, "unit": "%"}, {"measurement": "Activity", "setting": "[4]", "value": 67, "unit": "%"}]}
